Data set [1] in a line: Cytotoxicity in human SH-SY5Y cells assessed as reduction in cell viability after 72 hrs incubation by MTT assay. On the technique in general: Formazan colour is commonly taken as a measure of viable cells.
Another data set deals with T1, Acetylcholinesterase (Mus musculus, UniProt P21836).
T1 sequence (P21836 whole entry): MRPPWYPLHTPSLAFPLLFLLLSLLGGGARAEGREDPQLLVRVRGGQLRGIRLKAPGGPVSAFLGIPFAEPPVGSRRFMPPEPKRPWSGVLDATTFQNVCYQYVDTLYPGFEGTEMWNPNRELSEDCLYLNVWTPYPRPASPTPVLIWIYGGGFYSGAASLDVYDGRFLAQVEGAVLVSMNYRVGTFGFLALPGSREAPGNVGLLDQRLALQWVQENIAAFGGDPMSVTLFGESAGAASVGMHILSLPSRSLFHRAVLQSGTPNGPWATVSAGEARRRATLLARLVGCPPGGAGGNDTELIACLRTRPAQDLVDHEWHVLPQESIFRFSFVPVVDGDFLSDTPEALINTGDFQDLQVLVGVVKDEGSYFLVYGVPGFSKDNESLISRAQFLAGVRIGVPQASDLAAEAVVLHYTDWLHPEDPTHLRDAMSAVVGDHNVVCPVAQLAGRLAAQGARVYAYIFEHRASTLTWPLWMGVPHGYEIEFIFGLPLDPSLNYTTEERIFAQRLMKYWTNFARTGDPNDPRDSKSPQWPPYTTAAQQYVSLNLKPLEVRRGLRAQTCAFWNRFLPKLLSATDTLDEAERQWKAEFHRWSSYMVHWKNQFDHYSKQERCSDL
Kind of data set: Inhibition of mouse brain AChE using acetylthiocholine iodide as substrate measured after 30 mins by Ellman's method. On the technique in general: DTNB colorimetry detects thiols as they appear.

In another data set the target is Cholinesterase (Mus musculus, UniProt Q03311). Kind of data set: Inhibition of mouse plasma BuChE using S-butyrylacetylthiocholine iodide as substrate measured after 30 mins by Ellman's method relative to control.
For data set [2], the target named is T2, Histamine H3 receptor (Homo sapiens, UniProt Q9Y5N1). Nature of the data set: Inhibition of human H3R expressed in methylhistamine-induced human H3-bla U2OS cells incubated for 30 mins by beta-lactamase complementation technology. It counts as cell-based. The method in brief:
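H3-bla U2OS cells co-express human H3R-Gal4-VP16 (TEV site) and β-arrestin/TEV protease with a UAS-β-lactamase reporter. IC50 came from log concentration-inhibition curves. Triplicates, three independent experiments.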

A short description of data set [3]: Antioxidant activity assessed as AAPH radical scavenging activity preincubated for 15 mins with fluorescein before AAPH addition and recorded every 2 mins for 160 mins by ORAC-FL assay. It counts as functional. The procedure, abridged:
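ORAC-FL assay in 75 mM PBS, pH 7.4. Compound was preincubated with fluorescein (20 nM final) for 15 min at 37 °C, then AAPH (18 mM final) was added. Fluorescence (ex 460/em 520 nm) was read every 2 min for 160 min. Net area under the decay curve, blank-normalized, is expressed as µM Trolox equivalents per µM compound. Duplicates, ≥3 independent assays.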

The target of data set [4] is T3, Acetylcholinesterase (Mus musculus) (UniProt P21836).
T3 sequence (whole entry): T1 sequence (P21836 whole entry)
The conditions noted are these: at 10 µM.

Data set [5] concerns the target T2, Histamine H3 receptor. Nature of the data set: Inhibition of human H3R expressed in methylhistamine-induced human H3-bla U2OS cells at 10 uM incubated for 30 mins by beta-lactamase complementation technology relative to control. Type of data set: cell-based.
The test system of data set [6] is BV-2. Nature of the data set: Antiinflammatory activity in mouse BV2 cells assessed as reduction in LPS-induced IL-6 production at 10 uM pretreated for 1 hr followed by LPS challenge and measured after 24 hrs by ELISA assay. Type of data set: functional, cell-based. On the technique in general: An ELISA detects its analyte on a solid surface through an enzyme-linked reagent.

Another data set deals with SH-SY5Y. Kind of data set: Neuroprotective activity against copper-induced cytotoxicity in human SH-SY5Y cells expressing APP Swedish mutant assessed as increase in cell viability at 10 uM pre-incubated for 2 hrs followed by copper addition and measured after 24 hrs by MTT assay. Type of data set: functional, cell-based.
Data set [7] relates to BV-2. Nature of the data set: Antiinflammatory activity in mouse BV2 cells assessed as reduction in LPS-induced TNF-alpha production at 10 uM pretreated for 1 hr followed by LPS challenge and measured after 24 hrs by ELISA assay. Type of data set: functional, cell-based.

Molecules are shown by their SMILES. The source made the active and inactive calls. No cut-off for these calls is given here.

Sequence of Cholinesterase (Q03311 whole entry): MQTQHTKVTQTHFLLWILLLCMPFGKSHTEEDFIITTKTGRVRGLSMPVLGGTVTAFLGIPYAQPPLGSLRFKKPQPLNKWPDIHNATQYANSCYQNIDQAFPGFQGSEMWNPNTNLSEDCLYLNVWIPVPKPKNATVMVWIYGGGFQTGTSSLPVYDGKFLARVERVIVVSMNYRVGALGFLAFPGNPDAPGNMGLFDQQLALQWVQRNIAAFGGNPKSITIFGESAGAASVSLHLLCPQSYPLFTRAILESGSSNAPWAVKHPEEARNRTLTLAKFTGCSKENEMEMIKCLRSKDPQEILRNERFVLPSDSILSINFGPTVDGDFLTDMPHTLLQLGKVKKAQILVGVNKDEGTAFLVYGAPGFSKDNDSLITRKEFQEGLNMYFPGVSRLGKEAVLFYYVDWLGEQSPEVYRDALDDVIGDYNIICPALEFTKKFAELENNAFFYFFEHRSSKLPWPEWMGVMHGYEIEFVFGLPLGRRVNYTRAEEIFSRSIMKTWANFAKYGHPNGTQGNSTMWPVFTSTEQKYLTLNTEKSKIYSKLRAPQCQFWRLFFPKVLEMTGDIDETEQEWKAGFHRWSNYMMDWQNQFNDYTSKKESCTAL
T2 sequence (Q9Y5N1 whole entry, the tested form may be a part): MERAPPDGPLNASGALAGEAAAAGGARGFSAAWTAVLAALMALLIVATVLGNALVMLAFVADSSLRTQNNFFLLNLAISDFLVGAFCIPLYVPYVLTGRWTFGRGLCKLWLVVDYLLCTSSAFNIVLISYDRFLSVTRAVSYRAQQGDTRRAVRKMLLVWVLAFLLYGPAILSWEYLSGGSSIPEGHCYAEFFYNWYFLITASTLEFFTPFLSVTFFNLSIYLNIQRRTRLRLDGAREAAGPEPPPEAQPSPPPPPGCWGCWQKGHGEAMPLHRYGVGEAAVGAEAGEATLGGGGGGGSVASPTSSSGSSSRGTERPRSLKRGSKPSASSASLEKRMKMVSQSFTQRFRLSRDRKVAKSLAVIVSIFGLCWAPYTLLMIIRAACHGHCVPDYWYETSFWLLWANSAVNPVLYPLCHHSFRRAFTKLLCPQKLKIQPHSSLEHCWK

As a reminder, the CC50 is the concentration that lowers cell viability or growth by half. Take `CCN(C)C(=O)Oc1cccc([C@H](C)N(C)C)c1` [RIVASTIGMINE]: the CC50 at 72 h in data set [1] (SH-SY5Y cells) was found to be 67.8 µM.
What is called IC50 is the concentration that inhibits the measured activity by half. Regarding `COc1ccc(-c2coc3cc(OCCCCN4CCCCC4)ccc3c2=O)cc1`, the IC50 at Acetylcholinesterase (read-out: IC50) worked out at 3.98 µM; on Cholinesterase (read-out: IC50), 8.83 µM; at Histamine H3 receptor [2] (read-out: IC50) it was 0.73 µM. Further, the Activity in [3] was determined as 0.07 equiv/µM.
Broadly, the inhibition is the change of the read-out against control, counted positive when it falls. As for `O=c1c(-c2ccc(OCCN3CCCCC3)cc2)coc2cc(OCCN3CCCCC3)ccc12`, the figures for the inhibition (in [4]; on Histamine H3 receptor [5]) were 82.8% and 71.5%, respectively. In addition, the IC50 on Acetylcholinesterase (read-out: IC50) is 0.35 µM; on Cholinesterase (read-out: IC50), 2.92 µM; on Histamine H3 receptor [2] (read-out: IC50), 1.94 µM. Besides, the Activity in data set [3] was determined as 0.14 equiv/µM.
Regarding `COc1ccc(-c2coc3cc(OCCNC(=O)OC(C)(C)C)ccc3c2=O)cc1`, the inhibition in [4] is -0.17%. The half-maximal inhibitory concentration (IC50) result against Acetylcholinesterase, against Cholinesterase and against Histamine H3 receptor [2] (u2os) was “Not Active” each time. The Activity in data set [3] stood at 0.05 equiv/µM.
In the case of `Cc1c(C)c2c(c(C)c1O)CCC(C)(C(=O)O)O2` (stereo not given), the Activity in [3] was found to be 1 equiv/µM.
In the case of `COc1ccc(-c2coc3cc(OCCNC4CCCCC4)ccc3c2=O)cc1`, the inhibition amounted to 73.7% in [4] and 41% on Histamine H3 receptor [5]. Moreover, the results for the IC50 at Acetylcholinesterase (read-out: IC50), on Cholinesterase (read-out: IC50) and on Histamine H3 receptor [2] (read-out: IC50) were 5 µM, 21.6 µM and above 50 µM, respectively. The Activity in data set [3] came to 0.01 equiv/µM.
In the case of `COc1ccc(-c2coc3cc(OCCN)ccc3c2=O)cc1.Cl`, the inhibition in data set [4] was 16.9%; against Histamine H3 receptor [5], -6.69%. Besides, the 50% inhibitory concentration (IC50) was above 50 µM on Acetylcholinesterase (read-out: IC50), “Not Active” at Cholinesterase and “Not Active” against Histamine H3 receptor [2] (u2os). Further, the Activity in [3] was determined as 0.08 equiv/µM.
In the case of `O=c1c(-c2ccc(OCCN3CCCCC3)cc2)coc2cc(OCCN3CCCC3)ccc12`, the figures for the half-inhibitory concentration (IC50) at Acetylcholinesterase (read-out: IC50), at Cholinesterase (read-out: IC50) and on Histamine H3 receptor [2] (read-out: IC50) were 0.71 µM, 4.55 µM and 2.07 µM, respectively. For the same compound, in data set [3], the Activity turned out to be 0.14 equiv/µM.
For `S=C(NC1CCCCC1)N1CCC(c2cnc[nH]2)CC1` [THIOPERAMIDE], the CC50 at 72 h in [1] (SH-SY5Y cells) was found to be 85.8 µM. Besides, the inhibition against Histamine H3 receptor [5] was 71.1%.
As to `O=c1c(-c2ccc(OCCN3CCCCC3)cc2)coc2cc(OCCCCN3CCCCC3)ccc12`, the inhibition in [4] stood at 85.1%; on Histamine H3 receptor [5], 72.4%. In addition, the IC50 at Acetylcholinesterase (read-out: IC50) turned out to be 0.2 µM; at Cholinesterase (read-out: IC50), 2.49 µM; on Histamine H3 receptor [2] (read-out: IC50), 0.41 µM. For the same compound, in [3], the Activity was found to be 0.11 equiv/µM.
`COc1ccc(-c2coc3cc(OCCOCCN4CCCCC4)ccc3c2=O)cc1`: the inhibition in data set [4] was determined as 35%; against Histamine H3 receptor [5], 30.3%. Further, the half-inhibitory concentration (IC50) on Acetylcholinesterase (read-out: IC50), on Cholinesterase (read-out: IC50) and at Histamine H3 receptor [2] (read-out: IC50) was above 50 µM each time. Moreover, the Activity in [3] was 0.01 equiv/µM.
Regarding `COc1ccc(-c2coc3cc(OCCNc4c5c(nc6ccccc46)CCCC5)ccc3c2=O)cc1`, the inhibition in data set [4] worked out at 85.8%; at Histamine H3 receptor [5], 60.5%. For the same compound, the concentration for half-maximal inhibition (IC50) on Acetylcholinesterase (read-out: IC50) was 0.96 µM; on Cholinesterase (read-out: IC50), 0.38 µM; at Histamine H3 receptor [2] (read-out: IC50) it was above 10 µM. Moreover, the Activity in [3] amounted to 0.01 equiv/µM.
Regarding `COc1ccc(-c2coc3cc(OCCNC4CCCC4)ccc3c2=O)cc1`, the inhibition worked out at 78.5% in [4] and 47.1% against Histamine H3 receptor [5]. Moreover, the IC50 on Acetylcholinesterase (read-out: IC50) is 4.5 µM; on Cholinesterase (read-out: IC50), 5.98 µM; at Histamine H3 receptor [2] (read-out: IC50) it was above 50 µM. The Activity in data set [3] is 0.01 equiv/µM.
Turning to `COc1ccc(-c2coc3cc(OCCN4C(=O)c5ccccc5C4=O)ccc3c2=O)cc1`, the inhibition in data set [4] is 11.2%. For the same compound, the half-maximal inhibitory concentration (IC50) on Acetylcholinesterase (read-out: IC50) is above 50 µM; on Cholinesterase, “Not Active”; against Histamine H3 receptor [2] (u2os) it was “Not Active”. The Activity in data set [3] was 0.01 equiv/µM.
In the case of `CCN(C)CCCCOc1ccc2c(=O)c(-c3ccc(OC)cc3)coc2c1`, the IC50 turned out to be 9.47 µM at Acetylcholinesterase (read-out: IC50) and 0.43 µM on Histamine H3 receptor [2] (read-out: IC50). The Activity in data set [3] came out at 0.11 equiv/µM.
Taken in the same sequence, the figures for `CCN(C)CCCOc1ccc2c(=O)c(-c3ccc(OC)cc3)coc2c1` were 22.6 µM, 0.52 µM and 0.12 equiv/µM.
`O=c1c(-c2ccc(O)cc2)coc2cc(OCCCCN3CCCCC3)ccc12`: the inhibition is 63.4% in [4] and 6.88% against Histamine H3 receptor [5]. In addition, the IC50 on Acetylcholinesterase (read-out: IC50) is 26.8 µM; at Cholinesterase (read-out: IC50), 24.8 µM; on Histamine H3 receptor [2] (read-out: IC50), above 50 µM. Also, the Activity in data set [3] was 0.88 equiv/µM.
For the compound `COc1cc2c(cc1OC)C(=O)C(CC1CCN(Cc3ccccc3)CC1)C2` (stereo not given) [DONEPEZIL], the CC50 at 72 h in data set [1] (sh-sy5y) was determined as 25.1 µM. Besides, the result in the data set with BV-2 [6], in the data set with SH-SY5Y and in the data set with BV-2 [7] was inactive.

The values above are taken from ChEMBL document CHEMBL4433203, “Design, synthesis, and evaluation of isoflavone analogs as multifunctional agents for the treatment of Alzheimer's disease” (Eur J Med Chem, 2019).
